Measured values from paper PMC5407101 (Pharmacognosy Magazine, 2017).

What was measured:
Format in all cases: in vitro ADME
[1] = system: UDP-glucuronosyltransferases (UGTs) in rat liver microsomes; assay: Kinetic analysis for 4-MU glucuronidation in RLM
Procedure, shortened: (§1)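 Microsomes from livers or kidneys of untreated male Sprague-Dawley rats. Protein was 0.1 mg mL–1 (RLM) or 0.125 mg mL–1 (RKM), pre-treated on ice for 5 min with Triton X-100 (0.1 μL mg–1 RLM; 0.2 μL mg–1 RKM), in Tris-HCl pH 7.4 with MgCl2. 4-MU ranged 0-10 mM. After 5 min at 37°C, UDPGA started the 15-min reaction, stopped with TCA. 4-MUG was measured by C18 HPLC-UV at 316 nm. Km and Vmax came from a Michaelis-Menten fit.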

[2] = system: UDP-glucuronosyltransferases (UGTs) in rat kidneys microsomes; assay: Kinetic analysis for 4-MU glucuronidation in RKM
Procedure, shortened: as §1

[3] = system: UDP-glucuronosyltransferases (UGTs) in rat liver microsomes; assay: Inhibition of 4-MU glucuronidation assay in RLM; settings: for fold more potent inhibition of 4-MU glucuronidation with RLM than with RKM: ratio of IC50 RKM/RLM
[4] = system: UDP-glucuronosyltransferases (UGTs) in rat liver microsomes; assay: Kinetic analysis for p-NP glucuronidation in RLM
Procedure, shortened: (§2)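 RLM or RKM (5 mg mL–1) was pre-treated on ice for 5 min with Triton X-100 (0.25 v/v % RLM; 0.125 v/v % RKM). Incubation was in Tris-HCl pH 7.4 with MgCl2, at seven p-NP levels (0-3,000 µM), started with UDPGA, 37°C for 30 min. The reaction was stopped with TCA and alkalinised with NaOH, and read at 405 nm. Glucuronidated p-NP was taken as blank minus unreacted, per protein and time. Km and Vmax came from a Michaelis-Menten fit.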

[5] = system: UDP-glucuronosyltransferases (UGTs) in rat kidneys microsomes; assay: Kinetic analysis for p-NP glucuronidation in RKM
Procedure, shortened: as §2

[6] = read-out: Km of p-NP glucuronidation, Michaelis-Menten

Cc1cc(=O)oc2cc(O)ccc12 [4-MU, 4-methylumbelliferone]
Vmax of 4-MU glucuronidation ([1]; Michaelis-Menten, no inhibitor): 27.87 ± 1.08 nmol min^–1 mg^–1 | Km ([1]; read-out: Km of 4-MU glucuronidation, Michaelis-Menten, no inhibitor): 104 ± 20 µM | Vmax of 4-MU glucuronidation ([2]; Michaelis-Menten): 12.01 ± 0.12 nmol min^–1 mg^–1 | Km ([2]; read-out: Km of 4-MU glucuronidation, Michaelis-Menten): 101 ± 6 µM

COc1cc(C=O)cc(OC)c1O [Syringaldehyde]
fold higher IC50 in comparison with vanillin, 4-MU UGT inhibition ([3]; RLM): 120 fold | fold more potent inhibition of 4-MU glucuronidation with RLM than with RKM [3]: 1.2 fold

COc1cc(C=O)ccc1O [Vanillin]
fold more potent inhibition of 4-MU glucuronidation with RLM than with RKM [3]: 2.6 fold

O=[N+]([O-])c1ccc(O)cc1 [p-NP, p-nitrophenol]
Vmax of p-NP glucuronidation ([4]; Michaelis-Menten): 43.04 ± 1.64 nmol min^–1 mg^–1 | Km [4, 6]: 860 ± 86.8 µM | Vmax of p-NP glucuronidation ([5]; Michaelis-Menten): 9.320 ± 1.11 nmol min^–1 mg^–1 | Km [5, 6]: 857 ± 68.3 µM
